In ChEMBL document CHEMBL5674869, “The Histone Methyltransferase Inhibitor A-366 Uncovers a Role for G9a/GLP in the Epigenetics of Leukemia” (PLoS One, 2015):
Calls of active or inactive are those of the source. No cut-off for these calls is given here.

What was measured:
MCF7 [1] = assay: Antiproliferative activity against human MCF7 cells assessed as inhibition of colony formation at 10 uM after 14 days by crystal violet staining based clonogenic assay; format: functional, cell-based; details: time 14.0 day
Method in brief: (§1)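 Clonogenic assay: 500 live cells per well were seeded into six-well plates in drug-free medium. Compound diluted in culture medium was added 24 h later. Cells were cultured at 37°C, then fixed and stained with 0.2% crystal violet. Colonies were counted on an automated colony counter.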

MDA-MB-231 = assay: Antiproliferative activity against human MDA-MB-231 cells assessed as inhibition of colony formation at 10 uM after 14 days by crystal violet staining based clonogenic assay; format: functional, cell-based; details: time 14.0 day; method in brief: as §1
HT-1080 [2] = assay: Antiproliferative activity against human HT-1080 cells after 5 days by Cell-Titer-Glo assay; format: functional, cell-based; details: HT-1080, 120 h
Method in brief: (§2)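 ATCC tumor lines were grown in their recommended media with 10% FBS and STR-authenticated. Cells were exposed to compound for the stated number of days. Viable cells were read by CellTiter-Glo endpoint. Inhibition was the ratio of treated to untreated wells, with cell-free wells set as 100% inhibition. The EC50 was taken from the dose response.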

[3] = molecular target: T1, Histone-lysine N-methyltransferase EHMT2 (Homo sapiens) (UniProt Q96KQ7); assay: Inhibition of G9a in human PC-3 cells assessed as effect on H3k9me3 levels at 0.3 to 3 uM after 72 hrs by Western blot analysis; format: cell-based; details: dose 0.3-3 µM
T1 sequence (whole entry): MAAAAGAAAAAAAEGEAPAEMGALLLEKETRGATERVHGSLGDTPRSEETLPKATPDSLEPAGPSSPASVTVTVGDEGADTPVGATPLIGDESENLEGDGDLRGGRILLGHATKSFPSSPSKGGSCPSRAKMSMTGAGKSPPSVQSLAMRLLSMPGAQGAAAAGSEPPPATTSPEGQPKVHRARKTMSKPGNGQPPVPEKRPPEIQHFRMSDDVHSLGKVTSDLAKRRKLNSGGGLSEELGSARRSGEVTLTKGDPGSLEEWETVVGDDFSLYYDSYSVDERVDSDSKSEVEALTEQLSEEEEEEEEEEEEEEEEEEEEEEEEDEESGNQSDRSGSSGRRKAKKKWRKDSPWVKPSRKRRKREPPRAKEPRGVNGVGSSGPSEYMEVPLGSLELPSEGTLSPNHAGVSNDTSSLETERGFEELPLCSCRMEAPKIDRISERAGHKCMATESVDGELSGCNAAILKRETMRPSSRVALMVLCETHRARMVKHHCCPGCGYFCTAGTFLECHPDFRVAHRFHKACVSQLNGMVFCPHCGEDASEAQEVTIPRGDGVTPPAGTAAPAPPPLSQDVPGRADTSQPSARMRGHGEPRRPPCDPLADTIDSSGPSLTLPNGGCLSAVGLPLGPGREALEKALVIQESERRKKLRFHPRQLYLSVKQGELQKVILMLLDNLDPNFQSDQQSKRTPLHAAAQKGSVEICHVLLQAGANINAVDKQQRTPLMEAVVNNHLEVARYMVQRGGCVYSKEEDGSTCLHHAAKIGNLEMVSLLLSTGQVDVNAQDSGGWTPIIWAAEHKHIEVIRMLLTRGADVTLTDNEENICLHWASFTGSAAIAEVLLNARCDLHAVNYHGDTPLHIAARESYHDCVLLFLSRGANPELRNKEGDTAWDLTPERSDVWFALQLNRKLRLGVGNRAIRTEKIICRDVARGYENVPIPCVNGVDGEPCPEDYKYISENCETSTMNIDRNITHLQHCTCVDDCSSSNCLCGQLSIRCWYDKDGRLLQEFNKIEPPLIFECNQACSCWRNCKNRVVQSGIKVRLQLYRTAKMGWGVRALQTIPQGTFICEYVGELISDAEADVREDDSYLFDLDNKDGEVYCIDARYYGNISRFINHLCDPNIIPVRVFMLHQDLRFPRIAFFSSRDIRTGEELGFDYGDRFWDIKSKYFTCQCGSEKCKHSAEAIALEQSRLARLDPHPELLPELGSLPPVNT
Method in brief: (§3)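 PC-3 prostate cells incubated with DMSO, 0.3 or 3 μM compound for 72 h. Lysates probed by western blot with antibodies to H3K9me2, H3K4me2, H3K4me3, H3K9me3, H4K20me1, H4K20me3, H3K36me2 and H3K27me3.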

[4] = molecular target: T1, Histone-lysine N-methyltransferase EHMT2 (Homo sapiens); assay: Inhibition of G9a in human PC-3 cells assessed as effect on H4k20me1 levels at 0.3 to 3 uM after 72 hrs by Western blot analysis; format: cell-based; details: dose 0.3-3 µM; method in brief: as §3
[5] = molecular target: T1, Histone-lysine N-methyltransferase EHMT2 (Homo sapiens); assay: Inhibition of G9a in human PC-3 cells assessed as effect on H3k36me2 levels at 0.3 to 3 uM after 72 hrs by Western blot analysis; format: cell-based; details: dose 0.3-3 µM; method in brief: as §3
MCF7 [6] = assay: Antiproliferative activity against human MCF7 cells assessed as effect on colony formation at 0.1 to 10 uM after 14 days by crystal violet staining based clonogenic assay; format: functional, cell-based; details: dose 0.1-10 µM, time 14.0 day; method in brief: as §1
HT-1080 [7] = assay: Antiproliferative activity against human HT-1080 cells upto 10 uM after 5 days by Cell-Titer-Glo assay; format: functional, cell-based; details: time 5.0 day; method in brief: as §2
MV4-11 [8] = assay: Inhibition of cell viability in human MV4-11 cells after 14 days by trypan blue exclusion assay; format: functional, cell-based; details: time 14.0 day
Method in brief: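 MV4;11 cells treated 14 days with compound over a concentration range. Viability scored by trypan blue exclusion; parallel proliferation read by CellTiter-Glo.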

MV4-11 [9] = assay: Antitumor activity against human MV4-11 cells xenografted in SCID/beige mouse assessed as tumor growth inhibition at 30 mg/kg/day via osmotic-mini pump for 14 days; format: functional; details: MV4-11, 336 h, time 14 day
Method in brief: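 MV4;11 cells mixed with 50% Matrigel, 5 x 10^6 cells injected subcutaneously in flank of 6–8 week old female SCID-beige mice. At ~200 mm3, mice allocated by tumor volume (n = 10/group). Dosed by osmotic mini-pump in 98% PEG-400/2% Tween-80 for 14 days. Calipers read 2 times weekly, V = (L x W2)/2. %TGI computed from control versus treated mean tumor volumes.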

[10] = Drug level in SCID/beige mouse tumor xenografted with human MV4-11 cells at 30 mg/kg/day via osmotic-mini pump; format: ADME, organism-based, Neoplasm; details: in vivo
Method in brief: (§4)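 Tumor-bearing SCID-beige female mice (6–8 wk) with subcutaneous flank MV4;11 xenografts (5 x 10^6 cells in 50% Matrigel, grown to ~200 mm3). Compound given by osmotic mini-pump at 30 mg/kg/day in 98% PEG-400/2% Tween-80. Separate PK/PD arm sacrificed after 2, 7 and 14 days of treatment; plasma and tissues collected and analyzed for drug levels.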

[11] = Drug level in SCID/beige mouse plasma xenografted with human MV4-11 cells at 30 mg/kg/day via osmotic-mini pump; format: ADME, organism-based; details: in vivo; method in brief: as §4
[12] = Drug level in SCID/beige mouse muscle xenografted with human MV4-11 cells at 30 mg/kg/day via osmotic-mini pump; format: ADME, organism-based, Muscle tissue; details: in vivo; method in brief: as §4
HL-60 (human) = assay: Induction of cell cycle arrest in human HL-60 cells assessed as increase in G1 phase cells after 4 days by propidium iodide staining based flow cytometry; details: time 4.0 day

EC50 (HT-1080 [2]) | inhibition [3] | inhibition [4] | inhibition [5] | Drug uptake [10] | Drug uptake [11] | Drug uptake [12] | SMILES | Activity (MCF7 [1]) | Activity (MDA-MB-231) | Activity (MCF7 [6]) | Activity (HT-1080 [7]) | inhibition (MV4-11 [8]) | inhibition in vivo at 30 mg/kg/day (MV4-11 [9]) | Activity (HL-60 (human))
0.5 µM |  |  |  |  |  |  | COc1cc2c(NC3CCN(C(C)C)CC3)nc(C3CCCCC3)nc2cc1OCCCN1CCCC1 | Active | Active |  |  |  |  | 
 | inactive | inactive | inactive | Active | Active | Active | COc1cc2c(cc1OCCCN1CCCC1)N=C(N)C21CCC1 |  |  | inactive | inactive | Active | 45% | Active
